A1 apoptosis 2: A1 inhibitors via caspase activation, primary screen, cell-based, luminescence, HTS, two replicates; MEF A1-2A-BIM cells, caspase-Glo luminescence, 3 h; percent of clofoctol response, DMSO zero; caspase activation, % (test concentration not listed); 24,000 tested, under 10 active; AID 2465, 2010; in the data active = caspase activation above about 5.9%
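Material: A1-2A-BIM-expressing MEF cells. Buffer or medium: RPMI-1640 plus 10% FBS. Incubation: cells settled overnight, compound exposure 3 h at 37 °C, 5% CO2. Signal: Caspase-Glo 3/7 luminescence, 1 h at room temperature.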
T cruzi intra: inhibitors of intracellular Trypanosoma cruzi, primary screen, cell-based, plate reader, single point, set 2; 22,000 tested, 4.9% active; intracellular Trypanosoma cruzi in host cells; AID 651903, 2012; activity score (inhibition), % at 5.01 µM; in the data active = activity score above about 55%;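 note: parasites and compound incubated about four days before reading; 0% = median of neutral control wells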
INS-1E ATP HTS: protection of INS-1E cells from cytokine death, primary screen, ATP luminescence, single point | INS-1E cytokine-induced death, 48 h; normalised: neutral wells 0, positive control 100 | protection from cytokine-induced ATP loss, % at 10 µM | 20,000 tested, 0.1% active | AID 488910, 2010;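 active = mean replicate protection from cytokine-induced ATP loss at least 50% and at least 75% of replicates each reaching 50%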
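Assay system: INS-1E rat insulinoma cells. Amount: 8000 cells per well. Medium: phenol-red-free RPMI with 5% fetal bovine serum. Reagent: IL-1β, TNF-α and IFN-γ cytokine mix. Doses: one compound concentration, pin transfer. Schedule: 48 h co-treatment, 10 min post-lysis read. Detection: CellTiter-Glo luminescence measuring cellular ATP.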
* = called active by the depositor; . = no result given. This excerpt belongs to a sample that is enriched for hits.

SMILES	A1 apoptosis 2	T cruzi intra	INS-1E ATP HTS
Cc1ccc(S(=O)(=O)N(C)C[C@@H]2OCCCC[C@H](C)Oc3ccc(NC(=O)Nc4ccc(C(F)(F)F)cc4)cc3C(=O)N([C@@H](C)CO)C[C@@H]2C)cc1	-2	.	.
C[C@@H]1CN([C@H](C)CO)C(=O)c2cc(NC(=O)CCCN(C)C)ccc2O[C@@H](C)CCCCO[C@H]1CN(C)C(=O)Nc1ccccc1	0	.	.
COc1ccc(CN(C)C[C@@H]2Oc3ccc(NC(=O)Cc4ccccc4)cc3CC(=O)N([C@@H](C)CO)C[C@@H]2C)cc1	0	67*	-4
C[C@H]1CN([C@@H](C)CO)C(=O)Cc2cc(NC(=O)Nc3ccc4c(c3)OCO4)ccc2O[C@H]1CN(C)Cc1ccc(Cl)c(Cl)c1	.	63*	-6
C[C@@H]1CCCCO[C@@H](CN(C)C(=O)c2ccccc2)[C@@H](C)CN([C@H](C)CO)C(=O)c2cc(NC(=O)Nc3ccc4c(c3)OCO4)ccc2O1	-1	-15	16
C[C@@H]1CN([C@H](C)CO)C(=O)c2cc(NC(=O)Nc3ccc(C(F)(F)F)cc3)ccc2O[C@@H]1CN(C)Cc1ccc(C(F)(F)F)cc1	.	25	-27
C[C@H]1CN([C@@H](C)CO)C(=O)Cc2cc(NC(=O)Cc3cn(C)c4ccccc34)ccc2O[C@H]1CN(C)Cc1ccc(C(F)(F)F)cc1	2	75*	-52
C[C@@H]1CN([C@@H](C)CO)C(=O)c2cc(NC(=O)Nc3ccc4c(c3)OCO4)ccc2O[C@@H]1CN(C)Cc1ccc(C(=O)Nc2ccccc2N)cc1	.	46	4
C[C@@H]1CN([C@H](C)CO)C(=O)c2cc(NS(=O)(=O)c3ccccc3)ccc2O[C@@H]1CN(C)Cc1ccc(Cl)c(Cl)c1	.	-8	-2
COc1ccc(NC(=O)Nc2ccc3c(c2)C(=O)N([C@H](C)CO)C[C@H](C)[C@@H](CN(C)C(=O)Nc2ccccc2)OCCCC[C@H](C)O3)cc1	0	.	.
Cc1noc(C)c1NC(=O)Nc1cccc2c1O[C@@H](CN(C)S(C)(=O)=O)[C@H](C)CN([C@@H](C)CO)C2=O	0	-22	6
Cc1noc(C)c1S(=O)(=O)Nc1ccc2c(c1)CC(=O)N([C@H](C)CO)C[C@@H](C)[C@@H](CN(C)Cc1ccccc1)O2	.	55	-6
COc1ccc(NC(=O)Nc2ccc3c(c2)C(=O)N([C@H](C)CO)C[C@H](C)[C@@H](CN(C)C(=O)Nc2ccc(C(F)(F)F)cc2)OCCCC[C@@H](C)O3)cc1	.	69*	-16
Cc1ccc(S(=O)(=O)N(C)C[C@@H]2Oc3ccc(NS(C)(=O)=O)cc3C(=O)N([C@H](C)CO)C[C@@H]2C)cc1	-1	-6	1
C[C@@H]1CN([C@H](C)CO)C(=O)Cc2cc(NC(=O)Nc3ccc(C(F)(F)F)cc3)ccc2O[C@@H]1CN(C)Cc1ccc(Cl)c(Cl)c1	.	65*	-15
C[C@H]1CN([C@@H](C)CO)C(=O)Cc2cc(NC(=O)Nc3ccc(F)cc3)ccc2O[C@H]1CN(C)Cc1ccc(Cl)c(Cl)c1	2	64*	-52
COc1ccc(NC(=O)Nc2ccc3c(c2)C(=O)N([C@@H](C)CO)C[C@@H](C)[C@@H](CN(C)C(=O)Nc2ccc(C(F)(F)F)cc2)O3)cc1	.	2	-35
C[C@@H]1CCCCO[C@@H](CN(C)S(=O)(=O)c2cccs2)[C@@H](C)CN([C@@H](C)CO)C(=O)c2cc(N(C)C)ccc2O1	-1	.	.
C[C@@H]1CN([C@@H](C)CO)C(=O)c2cccc(NC(=O)c3ccncc3)c2O[C@@H]1CN(C)Cc1ccc2c(c1)OCO2	2	-1	3
C[C@@H]1CCCCO[C@@H](CN(C)Cc2ccccc2)[C@@H](C)CN([C@H](C)CO)C(=O)c2cc(NC(=O)Nc3ccc(C(F)(F)F)cc3)ccc2O1	.	71*	-40
C[C@@H]1CN([C@@H](C)CO)C(=O)Cc2cc(NS(=O)(=O)c3ccc(Cl)cc3)ccc2O[C@H]1CN(C)S(=O)(=O)c1cccs1	0	.	.
C[C@H]1CN([C@@H](C)CO)C(=O)Cc2cc(NS(=O)(=O)c3ccccc3)ccc2O[C@@H]1CN(C)Cc1ccc(Cl)c(Cl)c1	-1	65*	-9
C[C@H](CO)N1C[C@H](C)[C@H](CN(C)S(=O)(=O)c2cn(C)cn2)Oc2ccc(NC(=O)CCN3CCOCC3)cc2CC1=O	-1	-17	9
C[C@@H]1CN([C@H](C)CO)C(=O)c2cccc(NC(=O)NC3CCCCC3)c2O[C@H]1CN(C)CC1CCCCC1	-1	83*	-57
C[C@@H]1CN([C@@H](C)CO)C(=O)Cc2cc(NS(=O)(=O)c3cccs3)ccc2O[C@@H]1CN(C)C(=O)Nc1ccc2c(c1)OCO2	-1	2	0
SMILES	A1 apoptosis 2	T cruzi intra	INS-1E ATP HTS
C[C@@H]1CN([C@H](C)CO)C(=O)c2cccc(NC(=O)c3ccncc3)c2O[C@@H]1CN(C)Cc1ccc(Cl)c(Cl)c1	-1	76*	-7
C[C@H]1CN([C@@H](C)CO)C(=O)CCCn2cc(nn2)CO[C@@H]1CN(C)Cc1ccc(C(F)(F)F)cc1	1	-16	.
C[C@H]1CCCCO[C@@H](CN(C)S(=O)(=O)c2cn(C)cn2)[C@@H](C)CN([C@@H](C)CO)C(=O)c2cc(NC(=O)C3CCCCC3)ccc2O1	-1	.	.
COc1ccc(NC(=O)N(C)C[C@H]2OCCCC[C@@H](C)Oc3ccc(NC(=O)Nc4ccc(C(F)(F)F)cc4)cc3C(=O)N([C@H](C)CO)C[C@@H]2C)cc1	0	57*	-19
COc1ccc(C#Cc2cnc3c(c2)C(=O)N([C@H](C)CO)C[C@H](C)[C@H](CN(C)Cc2cccc(C(F)(F)F)c2)O3)cc1OC	0	84*	.
[N-]=[N+]=NCc1ccccc1C[C@]1(C(=O)NCC(O)CO)N=C(c2ccc(OCCCO)cc2)O[C@H]1c1ccccc1 (stereo partly specified)	-1	.	.
C[C@H](CO)N1C[C@H](C)[C@H](CN(C)Cc2ccccc2)Oc2ccc(NC(=O)Nc3ccc(C(F)(F)F)cc3)cc2C1=O	.	32*	.
Cc1ccc(S(=O)(=O)Nc2ccc3c(c2)CC(=O)N([C@H](C)CO)C[C@H](C)[C@H](CN(C)S(=O)(=O)c2cccs2)O3)cc1	-1	-7	1
C[C@@H]1CN([C@H](C)CO)C(=O)c2cc(NS(=O)(=O)c3ccc(F)cc3)ccc2O[C@@H]1CN(C)Cc1ccc(C(F)(F)F)cc1	.	24	-6
C[C@H]1CN([C@@H](C)CO)C(=O)c2cc(NC(=O)Cc3cn(C)c4ccccc34)ccc2O[C@H]1CN(C)Cc1ccc(C(=O)O)cc1	.	-5	5
CC(C)NC(=O)Nc1ccc2c(c1)C(=O)N([C@H](C)CO)C[C@H](C)[C@@H](CN(C)C(=O)NC1CCCCC1)OCCCC[C@@H](C)O2	1	-8	4
C[C@@H]1CN([C@@H](C)CO)C(=O)c2cccc(NC(=O)Nc3ccccc3)c2O[C@@H]1CN(C)Cc1ccc(C(=O)Nc2ccccc2N)cc1	.	66*	46

Compound activity deposited in PubChem by Broad Institute.
